Yeast fitness data for 167 variants are collected here from the RNAGym collection of RNA variant scans (doi:10.1126/science.aae0568).

Sequences and labels used below:
B1: tRNA (parent)
chain: GUUCCGUUGGCGUAAUGGUAACGCGUCUCCCUCCUAAGGAGAAGACUGCGGGUUCGAGUCCCGUACGGAACG

Fewer inactive variants are shown than the library holds.

The variants in the data set derive from B1. Put plainly: yeast fitness relative to wild type (ratio to wild type); higher = fitter; tRNA-Arg(CCU), competitive growth, 37 C, YPD. Summed up:
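Amplicons of the tRNA-Arg(CCU) gene were sequenced, 100-nucleotide paired-end, from the start population and from each end population of a pooled yeast competition. The competition, in six parallel replicates, lasted 24 hours in YPD at 37°C. Fitness relative to wild type was calculated from changes in genotype frequencies. Genotypes had to have ≥ 100 starting reads, and estimates < 0.5 were set to 0.5.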
As for C5G U47C, the yeast fitness amounted to 0.745.

As to C5G U8C C11A A15G G18A C30G, the yeast fitness was not above 0.5.

For the variant C5G U13A C31G G50A A65C, the yeast fitness amounted to 0.58.

Take C5G U13A C31G G50A A65G: the yeast fitness is not above 0.5.

On to C5U A20G, for which the yeast fitness was found to be 0.904.

C5U A20C: the yeast fitness was 1.1.

On to C5G U35A G51A, for which the yeast fitness was not above 0.5.

Regarding C5G U13G A20U A37G G52C G68A, the yeast fitness is not above 0.5.

On to C5G U8G, for which the yeast fitness is 0.527.

Regarding C5G U8C, the yeast fitness was 0.843.

As to C5G U13C C29U C62U, the yeast fitness is not above 0.5.

Turning to C5G U13C A21C G63C A69C, the yeast fitness was not above 0.5.

For the variant C5G U19A C24G C34A C55U, the yeast fitness was determined as 0.601.

For C5G U13A C31G G50A G67A, the yeast fitness is not above 0.5.

As for C5G U8A G41C U47A C61A G67C, the yeast fitness was not above 0.5.

With C5U A15C G58A, the yeast fitness stood at 0.569.

Consider C5U A20C C24U C34G, for which the yeast fitness is not above 0.5.

With C5U A14G C22U, the yeast fitness was not above 0.5.

Consider C5U A14G C22A, for which the yeast fitness is not above 0.5.

Regarding C5G U35A G44C C66U G67U A70G, the yeast fitness worked out at 0.542.

On to C5G U8C G48C, for which the yeast fitness was not above 0.5.

Turning to C5U A15C C34G A40U A43C C49G G50A C60U, the yeast fitness was 0.583.

In the case of C5U A14C C31G A43U C60G, the yeast fitness is not above 0.5.

With C5G U13C C22G C29G A45C, the yeast fitness is not above 0.5.

On to C5G U35G A37G, for which the yeast fitness came to 0.536.

In the case of C5U A15C G18A U35C A42G C49A, the yeast fitness was found to be 0.586.

Regarding C5G U32C G38C, the yeast fitness was determined as 0.534.

Turning to C5G U7C C30U G50C, the yeast fitness was not above 0.5.

With C5G U26C C30U C49U A69U, the yeast fitness is not above 0.5.

For C5G U8C G56A, the yeast fitness worked out at 0.723.

Regarding C5G U26G A36C C66A, the yeast fitness was not above 0.5.

Turning to C5U A20C C22U A36G G52C, the yeast fitness is not above 0.5.

Regarding C5G U13G C29U G50C U59A, the yeast fitness is not above 0.5.

For C5U A15G A20U A42G G63A, the yeast fitness was not above 0.5.

C5G U47C C61A G68U: the yeast fitness was not above 0.5.

With C5U A14G C46G A65U, the yeast fitness is not above 0.5.

Turning to C5U A20U G67A A70G, the yeast fitness was 0.933.

As to C5U A15C U32A U47C, the yeast fitness is not above 0.5.

As for C5U A14C A21G C30G C34U G39A C55U, the yeast fitness is not above 0.5.

C5U A21G: the yeast fitness stood at 0.981.

Turning to C5G U13G C29U A40G C60U A65G C66U, the yeast fitness is not above 0.5.

For the variant C5U A14U C30U G39C C60A, the yeast fitness was not above 0.5.

With C5G U47C C61G, the yeast fitness came out at 0.519.

As for C5G U53C, the yeast fitness amounted to 0.866.

In the case of C5G U53A, the yeast fitness was 0.658.

For C5U A15G A20U, the yeast fitness was found to be 0.662.

Consider C5G U16A A57U, for which the yeast fitness was not above 0.5.

As for C5G U16A A21C A57C, the yeast fitness was determined as 0.624.

Regarding C5G U13C A21C G67A, the yeast fitness was not above 0.5.

Consider C5G U47A C55A, for which the yeast fitness turned out to be 0.637.

Consider C5G U8C A36C A43U, for which the yeast fitness is not above 0.5.

With C5U A20U A40C, the yeast fitness is not above 0.5.

For the variant C5G U19A A20U G51C, the yeast fitness is not above 0.5.

In the case of C5U A20G G44C, the yeast fitness is 0.764.

Consider C5G U7A A20C C60U A69U, for which the yeast fitness was 0.546.

As for C5G U35C G48C, the yeast fitness is 0.571.

Regarding C5G U19C U54C A69U, the yeast fitness was not above 0.5.

For C5G U19C U54C A69C, the yeast fitness was not above 0.5.

As for C5G U8C U47A G68C, the yeast fitness is not above 0.5.

In the case of C5G U8A C62A A69U, the yeast fitness was not above 0.5.

As for C5G U19G C22U U32C A65C, the yeast fitness was not above 0.5.

Turning to C5G U59G A65G, the yeast fitness stood at 0.614.

For C5G U13C C31A A43G G50C, the yeast fitness is not above 0.5.

With C5U A20U U26A A65C G67C, the yeast fitness was not above 0.5.

Consider C5U A14C C46G, for which the yeast fitness was 0.561.

C5U A14C C46A: the yeast fitness came out at 0.548.

As for C5G U35A A36C C55A, the yeast fitness is not above 0.5.

As for C5G G58C, the yeast fitness amounted to 0.859.

With C5G U32C, the yeast fitness came out at 0.946.

On to C5G U26A A36C A42G, for which the yeast fitness is not above 0.5.

Consider C5U A20C A69U, for which the yeast fitness was 0.771.

In the case of C5U A21C G23A C49A G52A G56C A57C, the yeast fitness came to 0.508.

For the variant C5G G56C A65C, the yeast fitness was 0.549.

In the case of C5G G56C A65U, the yeast fitness was not above 0.5.

Take C5G U13G C24G: the yeast fitness was not above 0.5.

For C5G U13C C46U, the yeast fitness is 0.547.

Consider C5U A15C C34G A37G A65G, for which the yeast fitness was not above 0.5.

For the variant C5U A20G C31G U47C G48C, the yeast fitness was not above 0.5.

As for C5G U13G C27U G41A, the yeast fitness came out at 0.541.

Turning to C5U A14G, the yeast fitness came out at 0.77.

As to C5U A14U, the yeast fitness came to 0.718.

Take C5G U53G A65U: the yeast fitness amounted to 0.612.

C5U A20G C61U: the yeast fitness was determined as 0.711.

In the case of C5U A21G C22G A43U, the yeast fitness is 0.533.

Take C5U A14U C27G G38C G63A: the yeast fitness was not above 0.5.

Turning to C5G U16A G44A C46U A69C, the yeast fitness was not above 0.5.

Take C5G U7A A20C: the yeast fitness amounted to 0.694.

For the variant C5G U32C G58C, the yeast fitness was 0.665.

For the variant C5U A20U U26A C34U C49A A57C C62U, the yeast fitness is not above 0.5.

In the case of C5U A20G C24G U26G A37C A57G C66A, the yeast fitness is not above 0.5.

As to C5U A15C A21U, the yeast fitness is not above 0.5.

As for C5G U7C C24G A43C, the yeast fitness is 0.629.

Regarding C5U A14C C31A A40U C60A, the yeast fitness is not above 0.5.

For C5U A20G A21G C31U, the yeast fitness was not above 0.5.

Turning to C5G U7A C22U C30A C49G C62G, the yeast fitness was not above 0.5.

As to C5U A14G G50C C55U A57G G68A, the yeast fitness is not above 0.5.

Turning to C5U A20G A37G G67A, the yeast fitness is not above 0.5.

With C5U A14G C24U U32G A43G C66U, the yeast fitness is not above 0.5.

As for C5U A14C C24U A36G A70U, the yeast fitness was not above 0.5.

As to C5U A14U C31G U59A C61U, the yeast fitness was not above 0.5.

For the variant C5U A21C A42G C61G, the yeast fitness was not above 0.5.

Take C5G U13C A70C: the yeast fitness came to 0.579.

Turning to C5G U19A C30G G39C U53C C55A, the yeast fitness is not above 0.5.

For the variant C5G U13G C29U A40G, the yeast fitness was not above 0.5.

In the case of C5U A14U A15C, the yeast fitness was found to be 0.727.

On to C5U A15U G17A G44C, for which the yeast fitness is not above 0.5.

As to C5G U13G G18C A21C C60G A65U C66U, the yeast fitness is not above 0.5.

With C5U A21G C24A A42C, the yeast fitness was not above 0.5.

Regarding C5U A15U C27G, the yeast fitness was not above 0.5.

As to C5G U35C G50C G56A A70U, the yeast fitness was not above 0.5.

With C5U A20G A43G A65U, the yeast fitness is not above 0.5.

Turning to C5U A14C U35C, the yeast fitness is not above 0.5.

Consider C5G U13C C22G C29G A45C G68C A69G, for which the yeast fitness is not above 0.5.

Turning to C5U A20U C55G G68A, the yeast fitness is not above 0.5.

Turning to C5G U13C A21C, the yeast fitness amounted to 0.585.

For C5G U7C C49U, the yeast fitness stood at 0.524.

With C5G U19A, the yeast fitness was found to be 0.818.

On to C5G U19C, for which the yeast fitness amounted to 0.997.

On to C5U A20C C31A C34G A57G A65U, for which the yeast fitness amounted to 0.593.

Regarding C5G U13C A20C U32G C46U, the yeast fitness turned out to be 0.703.

Turning to C5G U7C C11G A43G A65U, the yeast fitness is not above 0.5.

For the variant C5U A15C A36U A65C, the yeast fitness is not above 0.5.

As for C5U A20G A37G, the yeast fitness is 0.524.

On to C5G U13A A20G U35A A40G, for which the yeast fitness was not above 0.5.

Take C5G U28A A57C C66G: the yeast fitness was not above 0.5.

As to C5U A20U G23C C31U U54C, the yeast fitness is not above 0.5.

Take C5G U26A A36C: the yeast fitness was not above 0.5.

On to C5U A14G C33G A40G C60G, for which the yeast fitness is not above 0.5.

C5G U47C U59A: the yeast fitness is not above 0.5.

As to C5U A15C G18A G23A U35C A42G C49A, the yeast fitness is not above 0.5.

As to C5G U13C A20C U32G C46U G58C, the yeast fitness was not above 0.5.

C5G U8C C60A G63A: the yeast fitness was not above 0.5.

Consider C5G U47A C62G G63A, for which the yeast fitness is not above 0.5.

Turning to C5G U13G A20U A37G A69U, the yeast fitness is not above 0.5.

C5G U7C A45U C55G: the yeast fitness was not above 0.5.

As to C5G U19G A36U G56C A65C, the yeast fitness is not above 0.5.

As for C5G U13A U19A C30U, the yeast fitness came to 0.573.

Turning to C5U A14C G68C, the yeast fitness was not above 0.5.

With C5U A14G G68C, the yeast fitness came to 0.57.

As for C5G U13A C22G C27U C29G A40U U54C C61G, the yeast fitness was not above 0.5.

For the variant C5G U19G C31U U32A A45U A70U, the yeast fitness is not above 0.5.

As to C5U A15U C29U C31U C34U G48C G68A, the yeast fitness was not above 0.5.

As to C5U A20C G58A, the yeast fitness is not above 0.5.

As for C5G U7A C22U C30A C49G C55U, the yeast fitness stood at 0.552.

Take C5U A14U U19C G48A C66U: the yeast fitness is not above 0.5.

C5G U8C C11G C31G: the yeast fitness was not above 0.5.

In the case of C5G U26G, the yeast fitness stood at 0.625.

As for C5G U26A, the yeast fitness worked out at 0.815.

Regarding C5G U26C, the yeast fitness was 0.803.

Regarding C5U A14C G52C A65U, the yeast fitness was not above 0.5.

For the variant C5G U13G A36U U64G, the yeast fitness was not above 0.5.

Turning to C5G U8C A15G G18C, the yeast fitness is not above 0.5.

On to C5G U7G A15G, for which the yeast fitness is not above 0.5.

Regarding C5G G68A, the yeast fitness is 0.716.

As for C5G G68C, the yeast fitness worked out at 0.826.

Take C5U A20U A36G A65U: the yeast fitness was not above 0.5.

C5U A15C G23C G56A: the yeast fitness is not above 0.5.

With C5G U35G C49A G56A, the yeast fitness was not above 0.5.

Turning to C5U A15U C29U C31U C34U C66A, the yeast fitness is not above 0.5.

C5G U8C C30U U54A: the yeast fitness was not above 0.5.

Consider C5G U16A G48A U54C, for which the yeast fitness was determined as 0.701.

Regarding C5U A20U A45U, the yeast fitness came out at 0.582.

As for C5U A15U A21G C49U, the yeast fitness is not above 0.5.

For C5U A14U C49G A65U, the yeast fitness is not above 0.5.

Take C5U A20C U26G C30U C49U C66G: the yeast fitness is not above 0.5.

As for C5G U7A C27A C29A, the yeast fitness was not above 0.5.

C5G U7C U54A G63A: the yeast fitness was not above 0.5.
